Measurements from article PMC6465157 (Chemical research in toxicology, 2019).
Where two headings read alike, the source gives them in different places.

How the values were obtained:
[1] = format: in vivo, mice
Procedure, shortened: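 Whole blood was taken 1 to 48 h after a single oral gavage (6.63 mg/kg in corn oil). Hydroxylated metabolites were methylated, and all analytes were run by GC with 63Ni-µECD on an SPB-1 column (60 m × 250 µm × 0.25 µm). The oven ran from 100 °C to 280 °C; injector was 280 °C, detector 300 °C, helium 1.0 mL/min. A PCB congener internal standard served as volume corrector.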

[2] = format: in vivo, mice; remark: listed apart in the source
Procedure, shortened: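 Blood extracts were dried under nitrogen. Headspace was sampled by SPME with a 100 µm PDMS fiber for 60 min at 60 °C, then desorbed in the injector for 5 min. Atropisomers were separated by GC-µECD with injector and detector at 250 °C and helium at 3.0 mL/min. The parent was measured on Chirasil-Dex at all time points from 1 to 48 h. Hydroxylated metabolites were measured at 5 h only, on Chirasil-Dex or CycloSil-B columns. Enantiomeric fractions were reported, n = 3–6.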

[3] = prior study, 30 mg/kg body weight, cited from earlier work
mice = assay: Daily animal welfare-assessments of exposed mice; format: in vivo; conditions: 6.63 mg/kg body weight in corn oil by oral gavage, up to 48 h
Procedure, shortened: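 Male and female mice (8 weeks ± 2 days) with liver-specific cpr deletion and congenic wild-type mice were housed at 22 ± 2 °C on a 12 h light-dark cycle with diet and water ad libitum. They were randomised to a single gavage of test compound (6.63 mg/kg; 18.4 µmol/kg) in corn oil (10 mL/kg) or to corn oil alone. Lab personnel assessed welfare daily.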

[4] = 5 h time point, all four exposure groups (M-KO, M-WT, F-KO, F-WT)
[5] = 5 h time point, all exposure groups

For Oc1cc(Cl)c(Cl)c(-c2c(Cl)ccc(Cl)c2Cl)c1Cl [5–136, 2,2′,3,3′,6,6′-hexachlorobiphenyl-5-ol], the “Detection in whole blood” value [1, 4] was “detected”.
In the case of Oc1cc(Cl)c(-c2c(Cl)ccc(Cl)c2Cl)c(Cl)c1Cl [4–136, 2,2′,3,3′,6,6′-hexachlorobiphenyl-4-ol], the “Detection in whole blood” value [1, 4] is reported as “detected”.
With Oc1cc(Cl)c(-c2c(Cl)ccc(Cl)c2Cl)c(Cl)c1Cl [E2-4–136] the “Atropisomeric enrichment in whole blood” value [2, 5] was “enriched”.
For Clc1ccc(Cl)c(-c2c(Cl)ccc(Cl)c2Cl)c1Cl [PCB 136, 2,2’,3,3’,6,6’-hexachlorobiphenyl], the “Enantiomeric fraction (EF) of PCB 136” value ([3]; F-WT mice) is given as 0.63 ± 0.06, the “Enantiomeric fraction (EF) of PCB 136” value ([3]; M-WT mice (so in the source)) is given as 0.66 ± 0.03 and the “Detection in whole blood” value ([1]; all time points investigated (1 to 48 h), oral racemic PCB 136 6.63 mg/kg) is given as “detected”. The “Adverse outcomes in daily animal welfare-assessments” value (mice) was “no adverse outcomes were observed”.
For Oc1c(O)c(Cl)c(-c2c(Cl)ccc(Cl)c2Cl)c(Cl)c1Cl [4,5–136, 4,5-dihydroxy-2,2′,3,3′,6,6′-hexachlorobiphenyl], the “Detection in whole blood” value [1, 4] was “detected”.
In the case of Oc1cc(Cl)c(Cl)c(-c2c(Cl)ccc(Cl)c2Cl)c1Cl [E1-5–136], the “Atropisomeric enrichment in whole blood” value [2, 5] is reported as “enriched”.
With Clc1ccc(Cl)c(-c2c(Cl)ccc(Cl)c2Cl)c1Cl [E2-(+)-PCB 136] the “Atropisomeric enrichment in whole blood” value ([2]; all samples, 1 to 48 h, male and female KO and WT mice) was “enriched”.
In the case of Oc1c(Cl)cc(Cl)c(-c2c(Cl)ccc(Cl)c2Cl)c1Cl [3–150, 2,2′,3′,4,6,6′-Hexachlorobiphenyl-3-ol], the “Detection in whole blood” value [1, 4] is reported as “detected”.
